From ChEMBL document CHEMBL1141391 (J Med Chem, 2007) come the findings set out here.

The test system of test [1] is 1A9. Kind of test: Inhibition of growth in 1A9 cell line after 72 hrs. In kind it is functional, cell-based. To be noted: Homo sapiens, 1A9, 72 h.
For test [2], the system named is A2780. Kind of test: Cytotoxicity against A2780 cell line. The class given is cell-based. To be noted: Homo sapiens.
In test [3] the test system is 1A9. Kind of test: Relative resistance, IC50 for 1A9-A8 A8 T-beta-274I mutant/IC50 for 1A9. The class given is functional, Homo sapiens.
Test [4] deals with 1A9/ptx-10. Kind of test: Relative resistance, IC50 for 1A9-PTX10 F-beta-270V mutant/IC50 for 1A9. The class given is functional, Homo sapiens.
Test [5] concerns PC-3. Kind of test: Cytotoxicity against PC3 cell line by MTT assay. The class given is cell-based. To be noted: Homo sapiens. On the technique in general: Tetrazolium dyes change colour on reduction, which living cells bring about.
Test [6] can be described thus: Inhibition of growth in epothilone A resistant 1A9-A8 T-beta-274I mutant cell line after 72 hrs by SRB assay. To be noted: Homo sapiens, 1A9, 72 h. The class given is functional, cell-based.
Test [7] addresses Tubulin (Homo sapiens) (UniProt P68371+Q9H4B7+P0DPH7+P68366+Q13509+Q71U36+P04350+Q3ZCM7+P07437+P68363+Q9BQE3+Q6PEY2+Q13885+Q9BVA1+Q9BUF5). Kind of test: Induction of GTP-tubulin polymerization. In kind it is protein-complex assay. An outline of the steps: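 ED50 for induction of tubulin assembly, read by light scattering at 350 nm or by fluorescence in a 96-well format. GTP-tubulin was used unless otherwise stated. Some samples were run with GDP-tubulin and normalized to the GTP-tubulin scale. Some values are single determinations.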

Test [8] relates to 1A9/ptx-10. Kind of test: Inhibition of growth in paclitaxel resistant 1A9-PTX10 F-beta-270V mutant cell line after 72 hrs by SRB assay. In kind it is functional, cell-based. To be noted: Homo sapiens, 1A9/ptx-10, 72 h. (Sulforhodamine B stains cellular protein and so reports cell mass.)

For orientation: IC50 means the point on the concentration scale where inhibition reaches its midpoint. Lower therefore signals inhibition by little substance. For the compound `CC(=O)O[C@H]1C(=O)[C@]2(C)C(O)C[C@H]3OC[C@]34OC(=O)/C=C\Cc3ccccc3[C@H](NC(=O)c3ccccc3)[C@@H](O)C(=O)O[C@H]3C[C@@](O)([C@@H](OC(=O)c5ccccc5)[C@H]42)C(C)(C)C1=C3C` (some centres undefined), the IC50 is 0.32 nM in test [1]; 0.3 nM in test [2]; 2.5 nM in test [5]; 0.27 nM in test [6]; 0.13 nM in test [8]. The entries for the “Ratio IC50” value in test [3] and in test [4] were 0.84 and 1.8, respectively. Also, the ED50 in test [7] came out at 0.3 µM.
As for `C=CCCC(=O)O[C@@]12CO[C@@H]1C[C@H](O)[C@@]1(C)C(=O)[C@H](OC(C)=O)C3=C(C)[C@@H](OC(=O)[C@H](O)[C@@H](NC(=O)c4ccccc4)c4cccc(C=C)c4)C[C@@](O)([C@@H](OC(=O)c4ccccc4)[C@H]21)C3(C)C`, the IC50 in test [1] was 13.7 nM; in test [2], 350 nM; in test [5] it was 55 nM; in test [6], 137 nM; in test [8], 42 nM. Also, the “Ratio IC50” value in test [3] was 10; in test [4], 5.5. Also, the ED50 in test [7] amounted to 0.49 µM.
On to `CC(=O)O[C@H]1C(=O)[C@@]2(C)[C@@H]3[C@H](OC(=O)c4ccccc4)[C@]4(O)C[C@H](OC(=O)[C@H](O)[C@@H](NC(=O)c5ccccc5)c5ccccc5CCCC(=O)O[C@]35CO[C@@H]5C[C@@H]2O)C(C)=C1C4(C)C`, for which the IC50 was 0.07 nM in test [1]; 0.5 nM in test [2]; 2.4 nM in test [5]; 0.44 nM in test [6]; 1.03 nM in test [8]. For the same compound, the “Ratio IC50” value in test [3] is 6.3; in test [4] it was 12. Further, the ED50 in test [7] is 0.21 µM.
